Test results as given in ChEMBL document CHEMBL3259653, “Potent and selective inhibitors of human reticulocyte 12/15-lipoxygenase as anti-stroke therapies” (J Med Chem, 2014).
Active and inactive are the calls of the source. The calls are words filed in the database; no cut-off is given here.

Experiments:
[1] = biological target: T1, Prostaglandin G/H synthase 1 (Ovis aries) (UniProt P05979); assay: Inhibition of ovine COX-1 using arachidonic acid as substrate assessed as consumption of oxygen at 5 uM preincubated for 5 mins followed by substrate addition by oxygen electrode-based assay relative to control
T1 sequence (whole entry): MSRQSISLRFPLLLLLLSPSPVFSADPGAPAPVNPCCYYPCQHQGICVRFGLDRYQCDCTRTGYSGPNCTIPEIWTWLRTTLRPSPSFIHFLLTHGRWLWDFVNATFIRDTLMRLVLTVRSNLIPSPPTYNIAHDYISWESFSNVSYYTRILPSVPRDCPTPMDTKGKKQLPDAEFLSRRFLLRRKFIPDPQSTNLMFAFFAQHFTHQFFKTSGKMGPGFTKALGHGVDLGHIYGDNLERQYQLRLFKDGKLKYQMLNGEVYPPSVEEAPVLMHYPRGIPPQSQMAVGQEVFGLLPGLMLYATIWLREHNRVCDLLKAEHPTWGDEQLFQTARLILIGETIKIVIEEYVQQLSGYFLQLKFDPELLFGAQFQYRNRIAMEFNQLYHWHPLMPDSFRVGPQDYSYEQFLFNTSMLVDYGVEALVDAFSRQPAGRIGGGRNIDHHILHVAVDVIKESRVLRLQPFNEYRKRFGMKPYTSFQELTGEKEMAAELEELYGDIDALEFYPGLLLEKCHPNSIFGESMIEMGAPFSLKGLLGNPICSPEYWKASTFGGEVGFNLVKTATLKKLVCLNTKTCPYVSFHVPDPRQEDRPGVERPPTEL
In short: (§1)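 COX-1 or COX-2 (2–5 μg) in 0.1 M Tris-HCl pH 8.0 with 5 mM EDTA, 2 mM phenol and 1 μM hematin at 37 °C. Inhibitor was preincubated 5 min, then 100 μM arachidonic acid was added. Oxygen consumption was read on an oxygen electrode, and percent inhibition was calculated against a DMSO control, with indomethacin as positive control.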

[2] = biological target: T2, Prostaglandin G/H synthase 2 (Homo sapiens) (UniProt P35354); assay: Inhibition of human COX-2 using arachidonic acid as substrate assessed as consumption of oxygen at 5 uM preincubated for 5 mins followed by substrate addition by oxygen electrode-based assay relative to control; in short: as §1
T2 sequence (whole entry): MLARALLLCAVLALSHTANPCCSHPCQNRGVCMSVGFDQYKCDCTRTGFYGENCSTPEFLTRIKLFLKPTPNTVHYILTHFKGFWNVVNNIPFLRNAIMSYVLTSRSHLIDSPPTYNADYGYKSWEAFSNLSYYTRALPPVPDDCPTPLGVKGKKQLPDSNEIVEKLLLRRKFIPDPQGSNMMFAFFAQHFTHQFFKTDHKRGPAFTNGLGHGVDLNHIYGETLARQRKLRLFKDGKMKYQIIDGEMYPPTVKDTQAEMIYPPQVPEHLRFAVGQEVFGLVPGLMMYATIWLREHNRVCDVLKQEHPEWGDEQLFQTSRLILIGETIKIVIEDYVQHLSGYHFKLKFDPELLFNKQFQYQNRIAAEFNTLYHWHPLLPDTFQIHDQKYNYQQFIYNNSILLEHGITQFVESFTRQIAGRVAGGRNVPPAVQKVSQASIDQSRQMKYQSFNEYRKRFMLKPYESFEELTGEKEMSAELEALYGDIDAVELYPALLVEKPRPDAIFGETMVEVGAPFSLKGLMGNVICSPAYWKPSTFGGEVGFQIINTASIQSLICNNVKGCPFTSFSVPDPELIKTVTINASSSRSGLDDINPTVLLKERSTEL

[3] = biological target: T3, Polyunsaturated fatty acid lipoxygenase ALOX15 (Homo sapiens, UniProt P16050); assay: Inhibition of recombinant N-terminal His6-tagged human reticulocyte 12/15-lipoxygenase using arachidonic acid as substrate by UV-vis spectrometric analysis
T3 sequence (P16050 whole entry): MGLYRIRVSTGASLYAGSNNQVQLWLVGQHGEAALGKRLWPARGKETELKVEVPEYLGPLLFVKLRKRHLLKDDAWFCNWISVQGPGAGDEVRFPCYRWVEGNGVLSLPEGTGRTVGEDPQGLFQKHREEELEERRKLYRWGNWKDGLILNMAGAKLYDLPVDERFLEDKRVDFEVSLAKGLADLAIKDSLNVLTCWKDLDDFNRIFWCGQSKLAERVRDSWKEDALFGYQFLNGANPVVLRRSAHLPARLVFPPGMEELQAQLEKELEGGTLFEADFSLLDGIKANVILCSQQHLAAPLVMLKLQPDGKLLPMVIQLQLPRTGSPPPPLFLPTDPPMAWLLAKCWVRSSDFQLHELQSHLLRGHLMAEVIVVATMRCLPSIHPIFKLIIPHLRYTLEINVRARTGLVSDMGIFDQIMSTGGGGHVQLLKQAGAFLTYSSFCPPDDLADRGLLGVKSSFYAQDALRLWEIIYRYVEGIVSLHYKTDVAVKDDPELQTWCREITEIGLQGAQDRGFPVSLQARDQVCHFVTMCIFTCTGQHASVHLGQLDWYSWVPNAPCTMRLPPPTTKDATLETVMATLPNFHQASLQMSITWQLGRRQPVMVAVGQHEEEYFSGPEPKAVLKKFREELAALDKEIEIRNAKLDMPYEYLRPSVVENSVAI

[4] = biological target: T4, Polyunsaturated fatty acid lipoxygenase ALOX15 (Homo sapiens) (UniProt P16050); assay: Inhibition of recombinant N-terminal His6-tagged human reticulocyte 12/15-lipoxygenase using arachidonic acid as substrate at 25 uM by UV-vis spectrometric analysis relative to control
T4 sequence (whole entry): T3 sequence (P16050 whole entry)
In short: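 His6-tagged human 12/15-LOX, Ni-NTA purified, at 40 nM in 25 mM HEPES pH 7.5 with 0.01% Triton X-100 and 10 μM arachidonic acid, in a stirred cuvette at 22 °C. Diene formation was followed at 234 nm, and percent inhibition at 25 μM inhibitor was calculated against the DMSO control rate.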

[5] = biological target: T5, Polyunsaturated fatty acid lipoxygenase ALOX15 (Mus musculus) (UniProt P39654); assay: Inhibition of 12/15-lipoxygenase in mouse HT22 cells assessed as protection against glutamate-induced cell death at 5 uM after 24 hrs by LDH release assay; type: cell-based; details: HT-22
T5 sequence (whole entry): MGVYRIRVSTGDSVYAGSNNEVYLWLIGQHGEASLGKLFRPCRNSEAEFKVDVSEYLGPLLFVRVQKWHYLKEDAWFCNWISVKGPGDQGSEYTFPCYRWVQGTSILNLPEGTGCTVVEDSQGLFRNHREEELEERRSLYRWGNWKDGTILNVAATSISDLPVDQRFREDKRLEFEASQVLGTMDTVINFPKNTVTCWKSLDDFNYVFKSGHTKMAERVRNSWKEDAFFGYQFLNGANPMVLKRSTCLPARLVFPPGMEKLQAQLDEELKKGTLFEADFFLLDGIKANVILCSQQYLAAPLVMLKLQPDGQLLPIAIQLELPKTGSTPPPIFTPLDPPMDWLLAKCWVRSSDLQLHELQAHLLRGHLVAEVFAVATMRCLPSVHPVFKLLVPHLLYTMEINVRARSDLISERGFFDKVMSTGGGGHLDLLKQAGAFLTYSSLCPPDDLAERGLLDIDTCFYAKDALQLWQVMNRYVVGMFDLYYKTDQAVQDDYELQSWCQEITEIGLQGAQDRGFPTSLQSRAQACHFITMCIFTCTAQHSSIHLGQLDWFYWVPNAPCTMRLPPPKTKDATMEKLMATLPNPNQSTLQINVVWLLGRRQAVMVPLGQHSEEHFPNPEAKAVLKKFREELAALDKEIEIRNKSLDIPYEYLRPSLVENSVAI
In short: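 HT22 mouse hippocampal cells were grown in DMEM with 10% FBS and penicillin/streptomycin, seeded at 1 × 10^4 cells/well and treated 18 h later at 50–70% confluence. Medium was exchanged for fresh medium with 5 mM glutamate plus compound or DMSO (≤0.1% final). Death was scored as percent LDH released to the medium versus the cell extract, background-subtracted.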

[6] = biological target: T6, Polyunsaturated fatty acid 5-lipoxygenase (Homo sapiens, UniProt P09917); assay: Inhibition of human 5-lipoxygenase using arachidonic acid as substrate by UV-vis spectrometric analysis
T6 sequence (P09917 whole entry): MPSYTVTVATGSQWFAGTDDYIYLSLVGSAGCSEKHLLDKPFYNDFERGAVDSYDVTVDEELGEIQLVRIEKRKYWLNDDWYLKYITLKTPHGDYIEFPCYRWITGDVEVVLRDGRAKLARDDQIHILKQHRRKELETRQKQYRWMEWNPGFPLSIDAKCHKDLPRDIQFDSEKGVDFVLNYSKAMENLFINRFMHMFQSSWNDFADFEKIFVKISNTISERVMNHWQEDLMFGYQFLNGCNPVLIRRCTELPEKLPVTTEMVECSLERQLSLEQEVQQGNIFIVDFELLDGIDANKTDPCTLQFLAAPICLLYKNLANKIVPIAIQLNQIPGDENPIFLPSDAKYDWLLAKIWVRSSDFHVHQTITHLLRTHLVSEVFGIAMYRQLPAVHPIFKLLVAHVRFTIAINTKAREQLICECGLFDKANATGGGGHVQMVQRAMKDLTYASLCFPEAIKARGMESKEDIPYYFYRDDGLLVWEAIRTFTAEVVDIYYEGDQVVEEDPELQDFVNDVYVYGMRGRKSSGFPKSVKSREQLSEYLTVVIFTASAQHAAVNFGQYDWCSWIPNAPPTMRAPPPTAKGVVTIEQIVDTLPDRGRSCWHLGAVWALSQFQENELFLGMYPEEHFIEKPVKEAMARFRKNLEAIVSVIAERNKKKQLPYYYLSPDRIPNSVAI

[7] = biological target: T7, Polyunsaturated fatty acid lipoxygenase ALOX15B (Homo sapiens, UniProt O15296); assay: Inhibition of N-terminal His6-tagged human epithelial 15-lipoxygenase-2 using arachidonic acid as substrate by UV-vis spectrometric analysis
T7 sequence (O15296 whole entry): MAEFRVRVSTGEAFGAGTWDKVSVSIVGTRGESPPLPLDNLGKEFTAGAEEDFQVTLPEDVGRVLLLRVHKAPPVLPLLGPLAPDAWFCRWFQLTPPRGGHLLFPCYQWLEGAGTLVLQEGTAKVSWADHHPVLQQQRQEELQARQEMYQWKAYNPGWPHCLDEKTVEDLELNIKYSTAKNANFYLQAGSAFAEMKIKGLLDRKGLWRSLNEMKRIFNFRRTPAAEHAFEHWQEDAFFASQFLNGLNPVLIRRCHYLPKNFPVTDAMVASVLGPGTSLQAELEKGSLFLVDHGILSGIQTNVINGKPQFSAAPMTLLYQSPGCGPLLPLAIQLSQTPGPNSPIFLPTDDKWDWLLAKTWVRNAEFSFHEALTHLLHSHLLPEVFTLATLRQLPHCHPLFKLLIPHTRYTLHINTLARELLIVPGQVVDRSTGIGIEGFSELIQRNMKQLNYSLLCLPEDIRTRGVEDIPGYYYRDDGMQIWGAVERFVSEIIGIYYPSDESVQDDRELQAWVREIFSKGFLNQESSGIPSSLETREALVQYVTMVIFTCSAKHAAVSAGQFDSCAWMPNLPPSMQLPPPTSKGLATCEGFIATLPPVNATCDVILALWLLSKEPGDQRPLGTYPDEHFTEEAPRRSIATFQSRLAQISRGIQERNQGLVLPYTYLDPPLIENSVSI

With `CNc1oc(-c2cccc(Cl)c2Cl)nc1C#N` as the molecule, how does the inhibition [1] read?
The inhibition was under 10%.

And the inhibition [2]?
The inhibition was under 10%.

Which IC50 [3] does the source give for `N#Cc1nc(-c2cccc3ccccc23)oc1NC1COC1` here?
Its IC50 is over 25 µM.

For `CNc1nnc(-c2cccc3ccccc23)s1`, which IC50 [3] is on record?
Its IC50 is over 40 µM.

How did the IC50 [3] turn out when `N#Cc1nc(-c2cccc3ccccc23)oc1NCc1ccccc1` was run?
The IC50 was over 30 µM.

And the Imax [4]?
The Imax was under 50%.

What does the source list for `N#Cc1nc(-c2cccc3ccccc23)oc1Nc1ccccc1`?
IC50 [3]: > 30 µM; Imax [4]: < 50%

Which IC50 [3] does the source give for `CNc1nc(-c2cccc3ccccc23)ccc1C#N` here?
Its IC50 is over 40 µM.

With `N#Cc1nc(-c2cccc3ccccc23)oc1NC1CNC1` as the molecule, how does the IC50 [3] read?
Its IC50 is over 40 µM.

And the inhibition [5]?
The inhibition was “Active”.

With `CNc1sc(-c2cccc3ccccc23)nc1C#N` as the molecule, how does the IC50 [6] read?
Its IC50 is over 50 µM.

What about the IC50 [7] of the same molecule?
Its IC50 is over 50 µM.

What about the inhibition [1] of the same molecule?
The inhibition was under 10%.

What about the inhibition [2] of the same molecule?
The inhibition was under 10%.

Which results are given for `CNc1oc(-c2ccc(Cl)c(Cl)c2)nc1C#N`?
inhibition [1]: < 10%; inhibition [2]: < 10%

`CNc1oc(-c2cccc3cnccc23)nc1C#N` was tested. Which Imax [4] did it give?
Its Imax is under 50%.

Which IC50 [3] does the source give for `CNc1oc(-c2cccc3ccccc23)nc1C(=O)OC` here?
Its IC50 is over 40 µM.

With `CNc1oc(-c2ccc3ccccc3c2)nc1C#N` as the molecule, how does the Imax [4] read?
Its Imax is under 50%.

How did the IC50 [3] turn out when `CC(C)Nc1oc(-c2cccc3ccccc23)nc1C#N` was run?
The IC50 was over 40 µM.

How did the IC50 [3] turn out when `CNc1oc(C2CCCC2)nc1C#N` was run?
Its IC50 is over 50 µM.

For `CNc1nc(C#N)c(-c2cccc3ccccc23)o1`, which IC50 [3] is on record?
The IC50 was over 40 µM.

And the inhibition [5]?
The inhibition was “inactive”.

With `CNc1sc(-c2cccc3ccccc23)nc1C(=O)OC` as the molecule, how does the Imax [4] read?
The Imax was under 50%.

With `CNc1oc(-c2ccc(-c3ccccc3)cc2)nc1C#N` as the molecule, how does the inhibition [5] read?
The inhibition was “Active”.
